Measurements published in ChEMBL document CHEMBL1649301, “Polyamine transport as a target for treatment of Pneumocystis pneumonia” (Antimicrob Agents Chemother, 2009).
Activity calls are given as the source filed them. The rule behind the calls is not given here.

How the values were obtained:
[1] = Ratio of IC50 for polyamine uptake in CHO-MG cells to IC50 for polyamine transporter expressed in CHO cells
[2] = Inhibition of polyamine transporter expressed in CHO cells; type: cell-based
[3] = Cytotoxicity against Sprague-Dawley rat alveolar macrophages assessed as cell viability at 0.4 mM after 3 hrs by trypan blue exclusion assay; type: cell-based, Macrophage; conditions: read-out: Activity
Outline: (§1)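 Alveolar macrophages from normal rats (10⁶ per well) were kept in serum-free DMEM with compound for 3 h. They were then stained with 0.4% trypan blue, and unstained viable cells were counted.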

Pneumocystis carinii [4] = assay: Antimicrobial activity against Pneumocystis carinii infected in Sprague-Dawley rat assessed as reduction of foamy exudates in alveoli at 0.5 mg/kg, intranasally every 2 days 28 days after infection for 21 days; type: functional, organism-based; parameters: dose 0.5 mg/kg
Outline: (§2)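 Female Sprague-Dawley rats (~120 g) were immunosuppressed with dexamethasone at 1.8 mg/liter in drinking water. After 1 week they received a transtracheal inoculum of 7.5 × 10⁶ trophic forms, plus penicillin i.m. weekly. From infection day 28, they were given 50 μl of a 1 mM solution intranasally every 2 days. After 21 days, lungs were fixed in 4% paraformaldehyde, and paraffin sections were H&E-stained and examined by light microscopy. Inflammation was graded 0–5.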

Pneumocystis carinii [5] = assay: Antimicrobial activity against Pneumocystis carinii infected in Sprague-Dawley rat assessed as reduction of alveolar septum thickness at 0.5 mg/kg, intranasally every 2 days 28 days after infection for 21 days; type: functional, organism-based; parameters: dose 0.5 mg/kg; outline: as §2
[6] = Cytotoxicity against Sprague-Dawley rat alveolar macrophages assessed as cell viability at 2 mM after 3 hrs by trypan blue exclusion assay; type: cell-based, Macrophage; conditions: for Activity: macrophage, 3 h, 2000 µM; outline: as §1
CHO-MG = assay: Inhibition of polyamine uptake in CHO-MG cells; type: functional, cell-based; conditions: Cricetulus griseus
Pneumocystis carinii [7] = assay: Antimicrobial activity against Pneumocystis carinii infected in Sprague-Dawley rat assessed as reduction of inflammation at 0.5 mg/kg, intranasally every 2 days 28 days after infection for 21 days; type: functional, organism-based; parameters: dose 0.5 mg/kg; outline: as §2
Pneumocystis carinii [8] = assay: Antimicrobial activity against Pneumocystis carinii infected in Sprague-Dawley rat assessed as increase of host survival time at 0.5 mg/kg, intranasally every 2 days 28 days after infection; type: functional
Outline: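 Female Sprague-Dawley rats (~120 g) were immunosuppressed with dexamethasone 1.8 mg/liter in drinking water. One week later they were inoculated transtracheally with 7.5 × 10⁶ trophic forms, with weekly intramuscular penicillin. From infection day 28, rats received 50 μl of a 1 mM solution intranasally every 2 days (7–8 rats/group), alongside untreated infected and uninfected controls. Survival was followed to day 84 and compared by Kaplan-Meier/log-rank.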

Pneumocystis carinii [9] = assay: Antimicrobial activity against Pneumocystis carinii infected in Sprague-Dawley rat assessed as reduction of organism burden in lungs at 0.5 mg/kg, intranasally every 2 days 28 days after infection for 21 days; type: functional, organism-based; parameters: dose 0.5 mg/kg
Outline: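 The dexamethasone-immunosuppressed, P. carinii-infected female Sprague-Dawley rats were dosed intranasally with 50 μl of a 1 mM solution every 2 days from infection day 28, for 21 days. Cysts were counted in paraffin lung sections stained with modified Grocott's methenamine silver, and burden was graded on a 0–4 scale.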

Pneumocystis carinii [10] = assay: Antimicrobial activity against Pneumocystis carinii infected in Sprague-Dawley rat assessed as reduction of number of apoptotic alveolar macrophages at 0.5 mg/kg, intranasally every 2 days 28 days after infection for 21 days; type: functional; parameters: scale not given: the % may be the effect or the level left
Outline: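 Lung sections came from infected, dexamethasone-treated rats given 50 μl of 1 mM intranasally every 2 days for 21 days from day 28. Sections were digested with proteinase K (20 μg/ml, room temperature, 10 min), then TdT/fluorescein-12-dUTP labelled (37°C, 1 h) and DAPI-mounted. Apoptotic macrophage percentage was taken as TUNEL+/DAPI+ cells over 10 random 100× fields per slide.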

Pneumocystis carinii [11] = assay: Antimicrobial activity against Pneumocystis carinii infected in Sprague-Dawley rat assessed as increase of open alveolar space at 0.5 mg/kg, intranasally every 2 days 28 days after infection for 21 days; type: functional, organism-based; parameters: dose 0.5 mg/kg; outline: as §2
Pneumocystis carinii [12] = assay: Antimicrobial activity against Pneumocystis carinii infected in Sprague-Dawley rat assessed as effect on foamy exudates in alveoli at 0.5 mg/kg, intranasally every 2 days 28 days after infection for 21 days; type: functional, organism-based; parameters: dose 0.5 mg/kg; outline: as §2
Pneumocystis carinii [13] = assay: Antimicrobial activity against Pneumocystis carinii infected in Sprague-Dawley rat assessed as effect on alveolar structure at 0.5 mg/kg, intranasally every 2 days 28 days after infection for 21 days; type: functional, organism-based; parameters: dose 0.5 mg/kg; outline: as §2
Pneumocystis carinii [14] = assay: Antimicrobial activity against Pneumocystis carinii infected in Sprague-Dawley rat assessed as reduction of inflammatory cell infiltration at 0.5 mg/kg, intranasally every 2 days 28 days after infection for 21 days; type: functional, organism-based; parameters: dose 0.5 mg/kg; outline: as §2

Structure (SMILES)	IC50 [2] [µM]	Ratio IC50 [1]	viability at 3 h, 400 µM [3] [%]	Activity (Pneumocystis carinii [4])	Activity (Pneumocystis carinii [5])	Activity [6]	IC50 (CHO-MG) [µM]	Activity (Pneumocystis carinii [7])	Survival (Pneumocystis carinii [8]) [days]	Activity (Pneumocystis carinii [9])	Activity (Pneumocystis carinii [10])	Activity (Pneumocystis carinii [11])	Activity (Pneumocystis carinii [12])	Activity (Pneumocystis carinii [13])	Activity (Pneumocystis carinii [14])	viability at 3 h, 2000 µM ([6]; Sprague-Dawley, alveolar macrophages, read-out: Activity) [%]
Cl.Cl.NCCCCNCc1c2ccccc2cc2ccccc12	7.7	1	< 16	–	–	–	–	–	–	–	–	–	–	–	–	–
Cl.NCCCCNCCCCNCc1c2ccccc2c(CNCCCCNCCCCN)c2ccccc12	0.045	>2222	–	Active	Active	Non-toxic	> 100	Active	84	Active	80%	Active	–	–	–	–
Cl.NCCCCNCCCCNCc1ccc(CNCCCCNCCCCN)cc1	0.074	677	–	–	–	Non-toxic	50.2	–	84	Active	inactive	–	inactive	inactive	Active	–

Now from value to compound, other results behind:

IC50 [2] [µM]	Structure (SMILES)	Ratio IC50 [1]	viability at 3 h, 400 µM [3] [%]	Activity (Pneumocystis carinii [4])	Activity (Pneumocystis carinii [5])	Activity [6]	IC50 (CHO-MG) [µM]	Activity (Pneumocystis carinii [7])	Survival (Pneumocystis carinii [8]) [days]	Activity (Pneumocystis carinii [9])	Activity (Pneumocystis carinii [10])	Activity (Pneumocystis carinii [11])	Activity (Pneumocystis carinii [12])	Activity (Pneumocystis carinii [13])	Activity (Pneumocystis carinii [14])	viability at 3 h, 2000 µM ([6]; Sprague-Dawley, alveolar macrophages, read-out: Activity) [%]
10.6	NCCCCNCCCCNCCCCNCc1c2ccccc2cc2ccccc12	–	88	–	–	–	33.2	–	–	–	–	–	–	–	–	42
0.45	NCCCCNCCCCNCc1c2ccccc2cc2ccccc12	–	< 16	–	–	–	–	–	–	–	–	–	–	–	–	–
